# From PubChem BioAssay
# L major viab = Leishmania major promastigote growth inhibition; Leishmania major promastigotes, resazurin fluorescence viability; 200,000 tested, 9% active; inhibition, % at 10 µM; AID 1063; in the data active means inhibition above about 50%;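 further: promastigotes grown with compound for 44 hours at 28 °C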
# Diaph act CS = diaphorase activation or chemical reduction counter-screen; Diaphorase/resazurin coupled assay, resorufin fluorescence, 16 min; active compounds read high; 1 = vehicle wells, 0 = NADH-free wells; activation factor at 20 µM; 190,000 tested, 0.005% active; AID 1229;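 active means diaphorase activity raised at least twofold by the compound at 20 µM; inactive means activation factor below 2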
#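 Assay system: Purified diaphorase enzyme from Clostridium kluyveri | Amount: Enzyme 0.07 U/mL final | Dosing: Compound 20 µM once, DMSO 1% | Timing: 16 min reaction at room temperature | Detection: Fluorescence, excitation 544 nm and emission 590 nm | Evaluation: Higher resorufin formation from activation or reduction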
# WT yeast gro inh = growth inhibition of WT yeast, mitochondrial fusion screen; inhibition, % at 10 µM; 190,000 tested, 2.1% active; mitochondrial fusion phenotypic screen, WT strain; in the data active means inhibition above about 58%; tested in S. cerevisiae
# ROMK mod = modulates human ROMK potassium channel activity | P48048 | Tet-inducible ROMK, thallium flux fluorescence; actives lie on both sides | B-score at 10 µM | 130,000 tested, 2% active;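 active means signal ratio slope over the read window, or its plate-corrected B-score, at least 3 SD from the plate mean, either direction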;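 further: B-score of the F/F0 ratio slope over 7 to 12 s after thallium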
# Target sequence (P48048 whole entry, looked up): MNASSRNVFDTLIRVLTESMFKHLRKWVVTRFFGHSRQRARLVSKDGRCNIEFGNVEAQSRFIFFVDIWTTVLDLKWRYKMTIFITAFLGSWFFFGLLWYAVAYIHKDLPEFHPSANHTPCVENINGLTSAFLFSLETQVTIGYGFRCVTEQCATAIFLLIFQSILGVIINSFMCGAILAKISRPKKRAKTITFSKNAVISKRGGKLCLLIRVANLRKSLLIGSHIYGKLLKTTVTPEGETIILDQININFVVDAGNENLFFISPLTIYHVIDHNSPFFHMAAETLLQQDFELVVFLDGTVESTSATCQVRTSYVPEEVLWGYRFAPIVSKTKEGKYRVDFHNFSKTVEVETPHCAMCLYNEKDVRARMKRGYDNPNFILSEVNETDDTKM
# Diaph inh CS = inhibits diaphorase or chemically oxidizes, flagging diaphorase assay artifacts. diaphorase resazurin-to-resorufin fluorescence, NADH, 16 min; bacterial (C. kluyveri) enzyme, not human. inhibition, % at 20 µM. 190,000 tested, 0.69% active;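 active means primary screen inhibition at 20 µM above a set limit, cut at about 50% in these data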;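 further: plate controls were DMSO with full reaction for no effect and wells lacking NADH for full effect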
#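 Assay system: diaphorase enzyme from Clostridium kluyveri. Quantity: enzyme working solution with 0.14 U/mL diaphorase. Schedule: reaction incubation of 16 min at room temperature. Technique: resorufin fluorescence, excitation 544 nm, emission 590 nm. Controls: No-NADH positive control and DMSO neutral control.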
# KCC2 mod = modulates chloride dependent transport by human KCC2; Q9H2X9; KCC2 cells, thallium flux FluoZin-2 fluorescence; B-score of Tl+ flux slope (higher = more flux/activation; lower = inhibition) at 10 µM; 190,000 tested, 2.2% active; AID 1456;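 active means thallium flux slope and its plate-corrected score both differing from the plate sample mean at a set confidence after two filtering rounds, in either direction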;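 further: slope of fluorescence scaled to starting intensity during 10 to 20 s after thallium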
# KCC2 sec1 = confirmation of human KCC2 transport modulators. shares compounds with KCC2 mod. HEK293-KCC2, thallium flux, FluoZin2 fluorescence; active compounds read high. normalised thallium flux (F/F0 slope) at 10 µM. 3,700 tested, 15% active;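 active means thallium flux slope above the same plate's solvent-only control mean plus 3 SD; inconclusive means the two replicate wells disagree; inactive means no significant difference from solvent-only control wells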
# KCC2 bumet counter = bumetanide-insensitive thallium flux in KCC2 cells with ouabain, counter-screen; shares compounds with KCC2 mod; HEK293-KCC2 + bumetanide/ouabain, thallium flux FluoZin2; active compounds read high; normalized thallium flux at 10 µM; 3,700 tested, 49% active; AID 1714;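 active means thallium entry rate above the same plate's blocked-transporter control wells by more than 3 SD; inconclusive means the two repeat wells disagree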;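 further: raw slope of fluorescence over initial fluorescence between 10 and 20 s after thallium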
# KCC2 sec2 = KCC2 (human) modulation, second secondary assay | shares compounds with KCC2 mod | HEK293-KCC2, thallium flux FluoZin2 fluorescence; actives lie on both sides; F/F0 rise rate, 10–20 s post-thallium | normalized thallium flux at 10 µM | 3,700 tested, 23% active | AID 1715;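 active means thallium flux slope more than 3 SD above or below the plate's solvent-only control mean, mostly below; inconclusive means the two repeat wells disagreed; inactive means no significant shift from solvent-only controls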;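 further: raw slope with 0.1% DMSO as baseline and bumetanide as block control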
# HEK counter1 = parental HEK flux effect, counter-screen; shares compounds with KCC2 mod; HEK293 parental cells, thallium flux FluoZin2, ouabain; baseline-ratio fluorescence slope, 10–20 s after thallium; thallium flux rate (normalised fluorescence) at 10 µM; 3,700 tested, 46% active;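 active means thallium flux rate significantly above the same plate's solvent-only control wells, beyond their mean plus 3 SD; inconclusive means the two replicate wells gave conflicting results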
# KCC2 retest ouab = KCC2 (human) modulation, ouabain retest | 3,700 tested, 48% active | HEK293-KCC2, thallium flux FluoZin2 fluorescence; bidirectional: low = inhibitor, high = activator | AID 1717 | raw Tl+ flux slope (below DMSO = inhibition, above = activation) at 10 µM | shares compounds with KCC2 mod;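 active means thallium flux slope beyond 3 SD from same-plate DMSO control mean in most replicates, usually higher, sometimes lower; inconclusive means repeat tests gave conflicting results; inactive means no significant difference from controls in most replicates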;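 further: slope of initial-normalized fluorescence between seconds 10 and 20 after thallium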
# HEK counter2 = acts in parental HEK cells, second KCC2 counter-screen; HEK293 parental, thallium flux FluoZin-2 fluorescence slope; AID 1718; shares compounds with KCC2 mod; thallium flux slope at 10 µM; 3,700 tested, 33% active;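 active means thallium flux slope above the same plate's solvent-control mean plus 3 SD in both duplicate wells; inconclusive means duplicate wells that disagreed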;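 further: run without ouabain in cells lacking the KCC2 cotransporter; slope of fluorescence scaled to its starting value between 10 and 20 s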
# The depositor's hits bear a star; u = inconclusive; x = no result given. The list is not random: actives were taken first. Their share in the collection is about 12%.
SMILES,L major viab,Diaph act CS,WT yeast gro inh,ROMK mod,Diaph inh CS,KCC2 mod,KCC2 sec1,KCC2 bumet counter,KCC2 sec2,HEK counter1,KCC2 retest ouab,HEK counter2
N#Cc1c(-c2ccccc2Cl)cc(-c2ccccc2)nc1Br,4,1,15,x,-2,-0.21,x,x,x,x,x,x
CCc1ccc(NC(=O)c2c(Cl)nc(C)c(Cl)c2C)cc1,-1,0.9,4,0.28,13,-4.2*,0.0054,0.0053,0.025*,u,0.016*,0.012
Cc1nn(-c2ccc(F)cc2)c(Cl)c1/C=C(\CCC(=O)O)c1nc2ccccc2s1,-6,0.8,-4,x,15,-9.4*,u,u,0.018*,0.0059*,0.0093*,u
CC1CCC2C(=O)N(c3ccc(NC4CCN(Cc5ccccc5)CC4)c([N+](=O)[O-])c3)C(=O)C2C1 (stereo not given),11,0.8,9,x,22,-2.8,x,x,x,x,x,x
CCn1c(Cc2ccccc2)nnc1SCC(=O)Nc1ccccc1O,-2,0.9,6,-0.62,13,-0.66,x,x,x,x,x,x
CCc1cc(-c2n[nH]c(=S)n2Cc2ccccc2)cs1,-9,0.9,65*,0.08,11,15*,0.0067,0.02*,0.03,0.016*,u,0.011*
O=C(COc1cccc2ccccc12)NCc1cccnc1,4,0.8,17,0.51,20,-2.2,x,x,x,x,x,x
CCOc1ncccc1C(=O)OCC(=O)c1ccc[nH]1,5,0.9,-5,0.26,9,-4.1*,0.01,0.0069,0.033,0.0043,0.021,0.012
CC(C)(C)NC(=O)CSc1nc2ccc(NC(=O)CSc3nnnn3Cc3ccccc3)cc2s1,11,0.8,44,-0.43,24,-1.8,x,x,x,x,x,x
Cc1nn(C)c(C)c1/C=C/C(=O)c1ccccc1,22,0.9,6,x,8,0.24,x,x,x,x,x,x
CN1c2ccccc2C(C)(C)[C@]12C=Cc1cc(O)ccc1O2,99*,0.8,26,-1.8,21,-3.4*,0.0075,u,0.033,0.007,0.016*,0.011
FC(F)(F)c1cc(-c2ccco2)nc(NCc2cccnc2)n1,7,1,7,0.031,3,x,0.0075,0.0045,0.03,0.0065,0.018,0.0097
C/C(=N\NC(=O)c1cccc(Cl)c1)C1C(=O)c2ccccc2C1=O,97*,1,-7,-1.4,0,-3.7*,0.0069,0.0095*,0.027,0.0074,u,0.0089
CCCCN(C)CCC(=O)Nc1ccc2c(c1)CCC2,32,0.9,-4,-0.11,13,6.1*,0.0067,u,0.031,0.008,0.018,0.011
COc1cc(/C=N/NC(=O)CN(Cc2ccccc2)S(=O)(=O)c2ccc3c(c2)OCCO3)ccc1O,7,0.8,7,-0.00046,24,-4.4*,0.0084,0.007,u,0.0063,0.014*,0.01
CCOc1cc(CNc2ccc3c(c2)OCCO3)cc(Br)c1OCC,7,0.9,17,x,9,-0.18,x,x,x,x,x,x
COc1ccc(-c2cc(C(F)(F)F)c3c(=O)n(-c4ccccc4)[nH]c3n2)cc1,-10,0.8,9,x,21,-5.2*,0.0072,0.0075,0.03,0.0069,0.018*,0.011
O=C(NC1CCCc2ccccc21)C1CCN(S(=O)(=O)c2ccccc2)CC1 (stereo not given),1,0.9,17,-0.89,12,-0.53,x,x,x,x,x,x
Cc1ccc(S(=O)(=O)/N=C(/Nc2c(C)n(C)n(-c3ccccc3)c2=O)c2ccccc2)cc1,23,0.9,8,x,6,1.1,x,x,x,x,x,x
O=c1[nH]c(-c2ccccc2F)nc2c1sc(=S)n2Cc1ccccc1,3,0.9,-8,x,5,0.3,x,x,x,x,x,x
Cc1ccc(/C=N/N=C2\SCC(=O)N2CC2CC2)cc1,x,x,x,x,x,0.028,x,x,x,x,x,x
CCOC(=O)C1CCN(C(=O)C(C)N(c2ccc(Oc3ccccc3)cc2)S(C)(=O)=O)CC1 (stereo not given),31,0.9,6,0.66,6,-1.5,x,x,x,x,x,x
O=C(CSc1nnc(-c2ccccc2O)n1-c1ccccc1)Nc1cccc(C(=O)O)c1,29,1,-1,0.34,1,-0.3,x,x,x,x,x,x
Cc1nc(NCc2ccco2)c2c3c(sc2n1)CCC3,14,0.8,-3,x,18,x,x,x,x,x,x,x
COc1ccccc1/C(C)=N/NC(=S)NCc1ccccc1,3,0.8,65*,-0.43,22,6.9*,0.0067,0.015*,0.031,0.015*,u,0.014*
SMILES,L major viab,Diaph act CS,WT yeast gro inh,ROMK mod,Diaph inh CS,KCC2 mod,KCC2 sec1,KCC2 bumet counter,KCC2 sec2,HEK counter1,KCC2 retest ouab,HEK counter2
CCOC(=O)C1CCN(C(=O)c2ccc(CNS(=O)(=O)c3ccc(OC)cc3)cc2)CC1,0,1,5,-1.3,4,0.0023,x,x,x,x,x,x
C/C(N)=C(/C#N)C(=O)CSc1nnc(-c2ccccc2)n1C,x,x,x,x,x,-1.4,x,x,x,x,x,x
O=C(NC(=S)N1CCc2ccccc21)C1CCC1,-5,1,-5,-0.0029,1,14*,0.0082,0.025*,0.033,0.018*,u,0.016*
CCOCc1[nH]c(=S)[nH]c(=O)c1Cc1ccc(OCC(C)C)cc1,-4,0.9,-1,0.29,13,22*,0.014*,0.061*,0.039,u,0.04*,u
CC(C)CC(=O)NC1(C(F)(F)F)C(=O)Nc2c1c(=O)n(C)c(=O)n2C (stereo not given),-9,0.8,8,0.95,17,-3.5*,0.0062,0.0051,0.033,0.0082,0.021,0.011
Cc1ccc(OCCCn2c(=O)sc3ccccc32)cc1,-3,0.8,19,x,23,5.8*,0.01,0.0059,0.034,0.0078,0.021,u
COc1ccc(CC(=O)Nc2ccc(S(=O)(=O)Nc3nc(C)cc(C)n3)cc2)cc1,8,0.9,3,-0.14,14,-5.9*,0.009,0.009*,0.033,0.0077,0.022,0.011
CC(/C=N/n1c(-c2cc(C)[nH]n2)n[nH]c1=S)=C\c1ccccc1,4,0.5,-24,x,51*,-4.4*,0.0095,0.0065,0.033,u,0.019,0.011
COc1ccc(/C=C/C(=O)Nc2ccc(OC)nc2)cc1,-3,0.9,11,0.51,5,0.91,x,x,x,x,x,x
